Data as given in paper PMC3253552 (Biochemical and Biophysical Research Communications, 2011).
Bridge positions count the residues as written; N and C are the ends. Square brackets hold non-standard residues; d marks the D form. Peptide text beside a SMILES is read from it. R8 = C=CCCCCCC[C@@](C)(N)C(=O)O; S5 = C=CCCC[C@](C)(N)C(=O)O

What was measured:
[1] = CD spectroscopy of peptide helicity and thermostability; format: physicochemical; conditions: peptide 0.1 mg/mL in sodium phosphate buffer pH 7.4, 24°C
Outline: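 Peptide at 0.1 mg/mL in sodium phosphate buffer, pH 7.4, in a quartz cuvette with 0.2 cm path length. Far-UV CD spectra were scanned from 185 to 240 nm at 24°C. Signal was normalised to mean residue ellipticity to estimate helical content. For thermostability, ellipticity was followed while temperature was raised from 10 to 90°C.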

pepsin = assay: Peptide proteolysis by pepsin, loss of intact peptide by MALDI-TOF MS; format: in vitro ADME; conditions: for susceptibility to proteolysis by pepsin (in words): pepsin 0.5 μg/ml, 10% acetic acid pH 2, peptide 500 μg/ml, 37°C, MALDI-TOF MS; for remaining at 24 h, 500 μg/ml: pepsin, pH 2
chymotrypsin = assay: Peptide proteolysis by chymotrypsin, loss of intact peptide by MALDI-TOF MS; format: in vitro ADME; conditions: pH 7
human ABCA1 = human ABCA1 (Homo sapiens, UniProt O95477); assay: Cholesterol efflux from ABCA1 transfected BHK cells; format: cell-based; conditions: [3H] cholesterol, 18 h with peptide
Sequence of human ABCA1 (O95477 whole entry): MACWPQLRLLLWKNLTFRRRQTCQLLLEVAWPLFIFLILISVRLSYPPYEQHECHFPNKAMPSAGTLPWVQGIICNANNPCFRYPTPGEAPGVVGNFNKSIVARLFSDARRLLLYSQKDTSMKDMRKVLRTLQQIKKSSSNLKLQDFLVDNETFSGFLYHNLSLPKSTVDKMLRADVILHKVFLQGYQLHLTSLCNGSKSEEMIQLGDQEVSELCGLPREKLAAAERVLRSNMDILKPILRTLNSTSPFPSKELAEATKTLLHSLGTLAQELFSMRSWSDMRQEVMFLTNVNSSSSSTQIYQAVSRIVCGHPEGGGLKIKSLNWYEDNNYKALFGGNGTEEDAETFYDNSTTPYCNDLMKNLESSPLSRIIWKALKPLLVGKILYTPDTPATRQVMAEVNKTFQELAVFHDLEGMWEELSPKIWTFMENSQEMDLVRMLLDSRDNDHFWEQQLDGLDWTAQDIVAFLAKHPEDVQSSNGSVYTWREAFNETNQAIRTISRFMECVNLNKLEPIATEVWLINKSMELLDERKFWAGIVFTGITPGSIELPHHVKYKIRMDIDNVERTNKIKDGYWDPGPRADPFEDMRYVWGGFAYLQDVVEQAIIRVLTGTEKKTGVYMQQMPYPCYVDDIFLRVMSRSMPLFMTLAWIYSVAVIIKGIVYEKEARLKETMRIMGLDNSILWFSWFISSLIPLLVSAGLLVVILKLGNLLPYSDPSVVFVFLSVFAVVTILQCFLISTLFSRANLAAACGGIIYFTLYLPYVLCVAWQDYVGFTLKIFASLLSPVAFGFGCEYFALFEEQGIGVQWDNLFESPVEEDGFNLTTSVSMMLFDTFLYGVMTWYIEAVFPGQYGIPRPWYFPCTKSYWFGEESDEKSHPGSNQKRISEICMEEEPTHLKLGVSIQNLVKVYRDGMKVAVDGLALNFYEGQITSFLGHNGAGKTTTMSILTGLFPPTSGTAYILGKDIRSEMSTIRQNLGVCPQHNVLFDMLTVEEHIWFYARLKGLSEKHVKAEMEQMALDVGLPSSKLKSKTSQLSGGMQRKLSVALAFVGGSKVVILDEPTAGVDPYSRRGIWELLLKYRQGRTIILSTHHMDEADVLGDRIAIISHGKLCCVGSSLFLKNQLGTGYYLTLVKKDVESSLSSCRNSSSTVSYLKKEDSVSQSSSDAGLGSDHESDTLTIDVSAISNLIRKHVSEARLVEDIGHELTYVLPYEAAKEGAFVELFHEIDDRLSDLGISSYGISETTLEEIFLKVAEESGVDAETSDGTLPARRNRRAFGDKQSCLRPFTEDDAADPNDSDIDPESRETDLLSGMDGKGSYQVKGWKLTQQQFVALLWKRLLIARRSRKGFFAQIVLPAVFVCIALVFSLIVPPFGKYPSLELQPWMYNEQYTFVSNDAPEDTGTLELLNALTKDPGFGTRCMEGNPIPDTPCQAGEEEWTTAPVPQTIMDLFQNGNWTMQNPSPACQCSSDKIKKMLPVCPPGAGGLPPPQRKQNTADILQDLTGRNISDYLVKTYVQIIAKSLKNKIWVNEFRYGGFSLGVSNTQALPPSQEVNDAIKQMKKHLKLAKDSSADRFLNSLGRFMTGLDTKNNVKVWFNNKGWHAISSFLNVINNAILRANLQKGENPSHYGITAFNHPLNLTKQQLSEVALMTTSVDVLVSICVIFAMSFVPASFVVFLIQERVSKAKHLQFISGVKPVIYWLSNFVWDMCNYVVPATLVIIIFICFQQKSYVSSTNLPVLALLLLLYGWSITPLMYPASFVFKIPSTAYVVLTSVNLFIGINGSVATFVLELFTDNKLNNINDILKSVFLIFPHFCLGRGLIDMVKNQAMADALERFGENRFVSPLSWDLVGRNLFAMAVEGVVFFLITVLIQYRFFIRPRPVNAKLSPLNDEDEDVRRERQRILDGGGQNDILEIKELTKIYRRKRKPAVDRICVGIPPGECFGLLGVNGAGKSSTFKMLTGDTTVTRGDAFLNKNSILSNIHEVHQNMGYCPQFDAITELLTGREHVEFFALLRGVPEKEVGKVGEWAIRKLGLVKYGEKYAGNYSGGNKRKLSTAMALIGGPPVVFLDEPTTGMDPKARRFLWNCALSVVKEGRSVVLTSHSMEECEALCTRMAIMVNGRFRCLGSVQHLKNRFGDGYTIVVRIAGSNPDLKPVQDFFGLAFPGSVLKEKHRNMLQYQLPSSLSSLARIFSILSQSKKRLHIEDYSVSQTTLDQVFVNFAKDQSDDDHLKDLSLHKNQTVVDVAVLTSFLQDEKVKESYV

[2] = cited from earlier work

| helicity in aqueous buffer at 24°C [1] [%] | susceptibility to proteolysis by pepsin (in words) (pepsin) | remaining at 24 h, 500 μg/ml (pepsin) [%] | remaining at 24 h, 500 μg/ml (chymotrypsin) [%] | increase in cholesterol efflux by the ABCA1 transporter compared to A10 (human ABCA1) [fold] | Compound | helicity when associated with lipids ([2]; apoA-I associated with lipids) | helicity in the lipid-free state ([2]; lipid-free apoA-I) |
| --- | --- | --- | --- | --- | --- | --- | --- |
| 62 | resistant to proteolysis | 0.4 | 0.6 | > 10 | CC(=O)N[C@H](C(=O)N[C@@H](CC(C)C)C(=O)N[C@@H](CC(=O)O)C(=O)N[C@@H](CO)C(=O)N[C@@H](Cc1ccccc1)C(=O)N[C@@H](CCCCN)C(=O)N[C@H](C(=O)N[C@@H](CO)C(=O)N[C@@]1(C)CCCC=CCCC[C@@](C)(C(=O)N[C@@H](CCC(=O)O)C(=O)N[C@@H](CCC(=O)O)C(=O)N[C@@H](Cc2ccc(O)cc2)C(=O)N[C@H](C(=O)N[C@@H](CCCCN)C(=O)N[C@@H](CCCCN)C(=O)N[C@@H](CC(C)C)C(=O)N[C@@H](CC(N)=O)C(=O)N[C@H](C(=O)N[C@@H](CCC(N)=O)C(N)=O)[C@@H](C)O)[C@@H](C)O)NC(=O)[C@H](C)NC(=O)[C@H](CO)NC(=O)[C@H](CC(C)C)NC1=O)C(C)C)C(C)C [S1A10] (Ac-VLDSFKVS[S5]LSA[S5]EEYTKKLNTQ-NH2; staple 9-13) | – | – |
| 97 | resistant to proteolysis | 12.2 | 3.8 | > 10 | CC(=O)N[C@H](C(=O)N[C@@H](CC(C)C)C(=O)N[C@@H](CC(=O)O)C(=O)N[C@@H](CO)C(=O)N[C@@H](Cc1ccccc1)C(=O)N[C@@H](CCCCN)C(=O)N[C@H](C(=O)N[C@@H](CO)C(=O)N[C@]1(C)CCCCCCC=CCCC[C@@](C)(C(=O)N[C@H](C(=O)N[C@@H](CCCCN)C(=O)N[C@@H](CCCCN)C(=O)N[C@@H](CC(C)C)C(=O)N[C@@H](CC(N)=O)C(=O)N[C@H](C(=O)N[C@@H](CCC(N)=O)C(N)=O)[C@@H](C)O)[C@@H](C)O)NC(=O)[C@H](CCC(=O)O)NC(=O)[C@H](CCC(=O)O)NC(=O)[C@H](CC(C)C)NC(=O)[C@H](C)NC(=O)[C@H](CO)NC(=O)[C@H](CC(C)C)NC1=O)C(C)C)C(C)C [S2A10] (Ac-VLDSFKVS[R8]LSALEE[S5]TKKLNTQ-NH2; staple 9-16) | – | – |
| – | – | – | – | – | apoA-I: full length apolipoprotein, the main protein on High Density Lipoproteins | over 67% | about 48% |
